Source: article PMC4524557 (RSC advances, 2015)
Converted amounts (≈) assume the structure as drawn.

What was measured:
[1] = system: Staphylococcus aureus Mu50; experiment: MIC determination; assay type: cell-based; conditions: MU50, read-out: MIC Mu50
[2] = system: Klebsiella pneumoniae; experiment: MIC determination; assay type: cell-based; conditions: K. pneumoniae
[3] = system: S. aureus USA400 biofilms; experiment: Inhibition of biofilm formation; assay type: cell-based, Staphylococcus aureus; conditions: USA400, all tested concentrations from 1.56 to 12.5 μM
[4] = system: S. aureus USA400 biofilms; experiment: Disruption of established 24 h biofilms; assay type: cell-based, Staphylococcus aureus
[5] = system: Staphylococcus aureus UAMS-1; experiment: MIC determination; assay type: cell-based; conditions: UAMS1, read-out: MIC UAMS-1
[6] = system: S. aureus USA300 biofilms; experiment: Disruption of established 24 h biofilms; assay type: cell-based, Staphylococcus aureus; conditions: USA300 24 h biofilm
Outline: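 USA300 from log phase was grown in wells for 24 h at 37°C to form biofilms, then washed with saline. The 10X test compound, alone or with daptomycin or vancomycin, was added with fresh TSB for another 24 h at 37°C. In combinations the test compound ran 1.56-0.20 µM and the antibiotic 6.25-0.78 µM. Daptomycin medium had 2 mM Ca2+. Wells got fresh TSB plus XTT for 2 h at 37°C, then A450 was read as % of untreated biofilm.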

[7] = system: S. aureus USA300 biofilms; experiment: Inhibition of biofilm formation; assay type: cell-based, Staphylococcus aureus; conditions: USA300, between 3.1 and 12.5 μM
[8] = system: Pseudomonas aeruginosa PAO1; experiment: MIC determination; assay type: cell-based; conditions: PAO1, read-out: MIC PA
[9] = system: S. aureus USA200 biofilms; experiment: Disruption of established 24 h biofilms; assay type: cell-based, Staphylococcus aureus; conditions: USA200, at 6.25 μM
[10] = system: Staphylococcus aureus USA400; experiment: MIC determination; assay type: cell-based; conditions: USA400, read-out: MIC USA400
[11] = system: S. aureus UAMS-1 biofilms; experiment: Disruption of established biofilms; assay type: cell-based, Staphylococcus aureus; conditions: UAMS-1, at 6.25 μM
[12] = system: Staphylococcus aureus USA200; experiment: MIC determination; assay type: cell-based; conditions: USA200, read-out: MIC USA200
[13] = system: Staphylococcus aureus USA300; experiment: MIC determination; assay type: cell-based; conditions: USA300, read-out: MIC SA
[14] = system: biofilm; conditions: lower concentrations ineffective; cited from earlier work

SMILES	MIC [1] [µM]	MIC KP [2] [µM]	inhibition of biofilm formation [3] [%]	concentration disrupting established biofilms [4] [µM]	MIC [5] [µM]	biofilm disruption alone ([6]; 3.1 μM vancomycin by itself)	biofilm disruption by combination ([6]; 3.1 μM vancomycin with 0.20 μM C14-RRR)	inhibition of biofilm growth [7] [%]	MIC [8] [µM]	established biofilms disrupted [9] [%]	MIC [10] [µM]	established biofilms disrupted [11]	MIC [12] [µM]	MIC [13] [µM]	concentration with anti-biofilm activity [14] [mg/mL]
CN[C@H](CC(C)C)C(=O)N[C@H]1C(=O)N[C@@H](CC(N)=O)C(=O)N[C@H]2C(=O)N[C@H]3C(=O)N[C@H](C(=O)N[C@H](C(=O)O)c4cc(O)cc(O)c4-c4cc3ccc4O)[C@H](O)c3ccc(c(Cl)c3)Oc3cc2cc(c3O[C@@H]2O[C@H](CO)[C@@H](O)[C@H](O)[C@H]2O[C@H]2C[C@](C)(N)[C@H](O)[C@H](C)O2)Oc2ccc(cc2Cl)[C@H]1O [Vancomycin]	1.56 (≈ 2.26 µg/mL)	> 25	100	6.2 to 12.5	> 12.5	unable to completely disrupt the biofilm	disrupt nearly all the biofilms	80	> 25	80	0.78 (≈ 1.13 µg/mL)	~ 70%	0.35 (≈ 0.507 µg/mL)	0.78 (≈ 1.13 µg/mL)	–
CCCCCCCCCC(=O)N[C@@H](Cc1c[nH]c2ccccc12)C(=O)N[C@H](CC(N)=O)C(=O)N[C@@H](CC(=O)O)C(=O)N[C@@H]1C(=O)NCC(=O)N[C@@H](CCCN)C(=O)N[C@@H](CC(=O)O)C(=O)N[C@H](C)C(=O)N[C@@H](CC(=O)O)C(=O)NCC(=O)N[C@H](CO)C(=O)N[C@@H]([C@H](C)CC(=O)O)C(=O)N[C@@H](CC(=O)c2ccccc2N)C(=O)O[C@@H]1C [Daptomycin]	3.1 (≈ 5.02 µg/mL)	–	100	6.2 to 12.5	> 12.5	–	–	80	–	80	0.78 (≈ 1.26 µg/mL)	~ 70%	0.78 (≈ 1.26 µg/mL)	0.78 (≈ 1.26 µg/mL)	5
